Measured values as given in ChEMBL document CHEMBL1148739, “Microwave-assisted ring opening of epoxides: a general route to the synthesis of 1-aminopropan-2-ols with anti malaria parasite activities” (J Med Chem, 2007).
Active and inactive are the calls of the source. The rule behind the calls is not given here.

Columns and labels:
Plasmodium falciparum [1] = assay: Antimalarial activity against Plasmodium falciparum FCR3 after 72 hrs; type: functional, organism-based; settings: FCR3, 72 h
Outline: (§1)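 P. falciparum in continuous culture in 5% O+ erythrocytes, RPMI-1640 with 25 mM HEPES, 0.5% albumax, 2 mM L-glutamine, gentamicin; 37 °C, 5% CO2/5% O2/90% N2; sorbitol-synchronized. Ring stages seeded at 0.05% parasitemia, 1.5% hematocrit; 72 h with threefold serial dilutions from 100 µM. HRPII accumulation after freeze-thaw lysis read as percent of untreated controls; duplicates; IC50 from 72 h HRPII production.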

Plasmodium falciparum [2] = assay: Antimalarial activity against Plasmodium falciparum 3D7 after 72 hrs; type: functional, organism-based; settings: 3D7, 72 h; outline: as §1
[3] = biological target: T1, Aquaglyceroporin (Plasmodium falciparum) (UniProt Q8II36); assay: Inhibition of Plasmodium falciparum AQP expressed in BY4742-deltafpsl cells at 100 uM after 48 hrs; type: cell-based
T1 sequence (whole entry): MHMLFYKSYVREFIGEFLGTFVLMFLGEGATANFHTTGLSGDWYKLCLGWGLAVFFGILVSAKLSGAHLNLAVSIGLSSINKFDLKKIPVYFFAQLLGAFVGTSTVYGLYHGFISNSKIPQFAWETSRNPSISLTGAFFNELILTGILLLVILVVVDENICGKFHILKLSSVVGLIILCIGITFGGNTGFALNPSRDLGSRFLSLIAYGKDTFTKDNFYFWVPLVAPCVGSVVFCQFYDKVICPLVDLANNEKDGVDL
Outline: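 BY4742Δfps1 yeast expressing PfAQP grown in 20 mM MES-buffered (pH 5.5) minimal YNB with 3% glucose, 0.1% proline, with or without 50 mM methylamine hydrochloride; compound at 100 µM, untreated cells as controls.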

MONO-MAC-6 = assay: Effect on cell viability in human MONO-MAC-6 cells at 100 uM after 24 hrs; type: functional, cell-based
Outline: (§2)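 Cell lines kept at 37 °C in RPMI 1640 with L-glutamine and 10% fetal calf serum under 5% humidified CO2. Cell suspension (25 cells/µL) exposed to 100 µM compound for 24 h (one cell cycle) at 37 °C. Viability by Trypan Blue dye uptake; duplicates.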

Jurkat = assay: Effect on cell viability in human Jurkat lymphoblastoid cells at 100 uM after 24 hrs; type: functional, cell-based; outline: as §2
NALM-6 = assay: Effect on cell viability in human NALM6 cells at 100 uM after 24 hrs; type: functional, cell-based; outline: as §2

Compound	IC50 (Plasmodium falciparum [1]) [µM]	IC50 (Plasmodium falciparum [2]) [µM]	Activity [3]	Activity (MONO-MAC-6)	Activity (Jurkat)	Activity (NALM-6)
CCN1CCCC1CNCC(O)COCc1ccccc1 (stereo not drawn)	15.8	32.5				
CC(C)(C)NCC(O)COCc1ccccc1 (stereo not drawn)	12.7					
O[C@H](CNC1CCCC1)COCc1ccccc1	4.6	3.9				
OC(CNCC1CCCO1)COCc1ccccc1 (stereo not drawn)	7.7					
OC(CNCCc1cccs1)COCc1ccccc1 (stereo not drawn)	1.2					
OC(COCc1ccccc1)CN1CCCC1 (stereo not drawn)	20.2					
OC(CNC1CCCC1)COCc1ccccc1 (stereo not drawn)	10.3	15.1				
CCN(CC)CC(O)COCc1ccccc1 (stereo not drawn)	28.1					
OC(CNCc1ccco1)COCc1ccccc1 (stereo not drawn)	3.4					
O[C@@H](CNC1CCCC1)COCc1ccccc1	5.9	5.1				
OC(CNCc1ccccc1)COCc1ccccc1 (stereo not drawn)	12.5		inactive			
C=CCNCC(O)CCl (stereo not drawn)	23.8					
OC(COCc1ccccc1)CN1CCNCC1 (stereo not drawn)	12.5					
CN(Cc1ccccc1)CC(O)CSCc1ccccc1 (stereo not drawn)	16.3	9.3		inactive	inactive	inactive
CN(Cc1ccccc1)CC(O)CCl (stereo not drawn)	31	15.6		inactive	inactive	inactive
CN(Cc1ccccc1)CC(O)COCc1ccccc1 (stereo not drawn)	2	47	inactive			
CN(Cc1ccccc1)CC(O)CNCc1ccccc1 (stereo not drawn)	41.6	15.4				
CCN(Cc1ccccc1)CC(O)COCc1ccccc1 (stereo not drawn)	0.7		inactive			
OC(CCl)CN1CCNCC1 (stereo not drawn)	38.5	66		inactive	inactive	inactive
CN(Cc1ccccc1)CC(O)CN(C)Cc1ccccc1	43.9	43.5				
OC(CNc1ccccn1)COCc1ccccc1 (stereo not drawn)	31.1					
OC(CNCc1cccs1)COCc1ccccc1 (stereo not drawn)	5.8	9.7	inactive	inactive	inactive	inactive
OC(CNCC1CC1)COCc1ccccc1 (stereo not drawn)	8.4		inactive			
OC(CNC1CCC1)COCc1ccccc1 (stereo not drawn)	15.2					
CCN(Cc1ccccc1)CC(O)CN(C)Cc1ccccc1 (stereo not drawn)	7.7	3.7	inactive	inactive	inactive	inactive
